Molecules are shown by their SMILES. Where only a bound is given, the exact number is not on record here.

For one data set, the target named is Coagulation factor X (Homo sapiens, UniProt P00742). Nature of the data set: Inhibitory concentration against human Coagulation factor X.
In another data set the target is Prothrombin (Homo sapiens, UniProt P00734). Nature of the data set: Inhibitory concentration against human Coagulation factor II (thrombin).
A short description of data set [1]: Number of mice died after 1 day upon i.v. administration at 10 mg/kg into tail vein out of 3 animals tested. Type of data set: ADME, organism-based. Also noted: dose 10 mg/kg, route intravenous. Conditions: mouse, in vivo, iv, 24 h. The procedure, abridged: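 Male ICR mice given a single 10 mg/kg bolus into the tail vein. Result is expressed as deaths per animals tested.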

The next data set concerns the target Plasminogen (Homo sapiens, UniProt P00747). Nature of the data set: Inhibitory concentration against human Plasmin. The procedure, abridged: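 Plasmin assay, human enzyme at 0.02 U/mL as added, preincubated 10 min at 37 °C with vehicle or compound at 12.5, 25 and 50 µM final. S-2403 was added at 0.125 and 0.25 mM final and incubated 10 min at 37 °C. Stopped with 60% acetic acid; A405 of p-nitroaniline.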

For another data set, the target named is Trypsin (Homo sapiens, UniProt P07477+P07478+P35030). Nature of the data set: Inhibitory concentration against human Trypsin. The class given is protein assay. The procedure, abridged: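 Human trypsin (5 U/mL as added) preincubated 10 min at 37 °C with vehicle or compound at 50, 100 and 200 µM final. S-2222 was added at 0.125 and 0.25 mM final and incubated 10 min at 37 °C. Stopped with 60% acetic acid; p-nitroaniline read at 405 nm.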

Chain of Coagulation factor X (P00742 41-179 limits assumed): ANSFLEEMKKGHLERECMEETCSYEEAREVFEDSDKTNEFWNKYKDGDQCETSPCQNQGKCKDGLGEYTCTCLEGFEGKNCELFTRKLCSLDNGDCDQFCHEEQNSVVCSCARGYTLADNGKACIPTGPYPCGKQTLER
Chain of Coagulation factor X (P00742 235-488 limits assumed): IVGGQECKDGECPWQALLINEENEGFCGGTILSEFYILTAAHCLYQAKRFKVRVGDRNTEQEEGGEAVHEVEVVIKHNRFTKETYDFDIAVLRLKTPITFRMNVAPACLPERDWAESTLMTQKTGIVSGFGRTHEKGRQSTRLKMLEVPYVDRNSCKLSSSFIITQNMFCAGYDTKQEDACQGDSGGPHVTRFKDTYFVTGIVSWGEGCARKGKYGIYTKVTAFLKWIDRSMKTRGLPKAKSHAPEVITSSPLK
Chain of Plasminogen (P00747 97-580 limits assumed): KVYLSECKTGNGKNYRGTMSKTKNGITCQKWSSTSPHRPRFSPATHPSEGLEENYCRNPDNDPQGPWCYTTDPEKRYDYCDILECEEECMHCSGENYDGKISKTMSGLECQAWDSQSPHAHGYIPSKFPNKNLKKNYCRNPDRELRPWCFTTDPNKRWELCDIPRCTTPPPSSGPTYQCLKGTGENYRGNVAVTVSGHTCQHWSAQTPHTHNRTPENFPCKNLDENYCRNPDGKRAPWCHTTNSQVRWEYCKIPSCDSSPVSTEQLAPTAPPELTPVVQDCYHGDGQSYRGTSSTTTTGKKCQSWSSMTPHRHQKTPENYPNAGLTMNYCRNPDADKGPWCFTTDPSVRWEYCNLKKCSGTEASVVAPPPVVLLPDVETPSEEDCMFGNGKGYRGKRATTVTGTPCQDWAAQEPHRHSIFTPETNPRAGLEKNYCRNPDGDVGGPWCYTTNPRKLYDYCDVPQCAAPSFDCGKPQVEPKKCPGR
Chain of Plasminogen (P00747 581-810 limits assumed): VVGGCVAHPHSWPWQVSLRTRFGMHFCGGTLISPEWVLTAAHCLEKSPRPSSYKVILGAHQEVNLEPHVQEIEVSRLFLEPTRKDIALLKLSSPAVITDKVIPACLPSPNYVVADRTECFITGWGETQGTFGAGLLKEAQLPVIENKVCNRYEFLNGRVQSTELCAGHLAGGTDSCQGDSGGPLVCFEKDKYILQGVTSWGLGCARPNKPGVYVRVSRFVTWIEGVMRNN

Usually IC50 stands for the point on the concentration scale where inhibition reaches its midpoint. Turning to `N=C(N)N1CCc2ccc(OCC3CCN(Cc4cccc(N)c4)CC3)cc2C1`, the IC50 on Coagulation factor X is 4.06 µM; on Prothrombin, > 10 µM.

At Coagulation factor X, `CCOC(=O)C1(COc2ccc3c(c2)CN(C(=N)N)CC3)CCN(c2ccncc2)CC1.Cl.Cl` yielded a 50% inhibitory concentration (IC50) of 0.074 µM. The same compound registered a Mortality in data set [1] of 3.

Consider `N=C(N)N1CCc2ccc(OCC3CCNCC3)cc2C1`, for which the half-maximal inhibitory concentration (IC50) was 3.34 µM against Coagulation factor X and > 10 µM at Prothrombin. `Cl.Cl.N=C(N)N1CCc2ccc(OCC3(C(=O)O)CCN(c4ccncn4)CC3)cc2C1` gave an IC50 on Coagulation factor X of 0.12 µM. The compound also had a Mortality in data set [1] of 0. Consider `N=C(N)N1CCc2ccc(OCCC3(C(=O)O)CCN(c4ccncc4)CC3)cc2C1`, for which the IC50 against Coagulation factor X worked out at 0.23 µM. As for `N=C(N)N1CCCc2ccc(OCC3(C(=O)O)CCN(c4ccncc4)CC3)cc2C1`, the IC50 on Coagulation factor X and against Prothrombin was > 10 µM throughout. As to `CC(=O)N1CCC(COc2ccc3c(c2)CN(C(=N)N)CC3)CC1`, at Prothrombin, the IC50 was > 10 µM. Turning to `CCOC(=O)C1(COc2ccc3c(c2)CN(C(=N)N)CC3)CCN(c2cc[n+](C)cc2)CC1`, at Coagulation factor X, the IC50 turned out to be 1.13 µM. Turning to `Cl.Cl.Cl.N=C(N)N1CCc2ccc(OCC3CCN(Cc4ccncc4)CC3)cc2C1`, the Mortality in data set [1] was 3. The compound `Cl.Cl.N=C(N)N1CCc2ccc(OCC3(C(=O)O)CCN(c4ccncc4)CC3)cc2C1` registered a Mortality in data set [1] of 0. With `N=C(N)c1ccc2ccc(OCC3(C(=O)O)CCN(c4ccncc4)CC3)cc2c1`, the 50% inhibitory concentration (IC50) at Coagulation factor X is 0.51 µM; at Prothrombin it was > 10 µM. In the case of `N=C(N)N1CCc2ccc(S(=O)(=O)NC3(C(=O)O)CCN(c4ccncc4)CC3)cc2C1`, the IC50 against Prothrombin was > 10 µM. `Cl.Cl.N=C(N)N1CCc2ccc(OCC3CCN(c4ccncc4CCC(=O)O)CC3)cc2C1` came in with an IC50 on Coagulation factor X of 0.16 µM. Further, the Mortality in data set [1] stood at 0. For `Cl.Cl.N=C(N)N1CCc2ccc(OCC3CCN(c4ccncc4C(=O)O)CC3)cc2C1`, the IC50 was 1.98 µM against Coagulation factor X and > 10 µM against Prothrombin. This compound also came in with a Mortality in data set [1] of 0. Consider `N=C(N)N1CCc2ccc(SCC3(C(=O)O)CCN(c4ccncc4)CC3)cc2C1`, for which the 50% inhibitory concentration (IC50) against Coagulation factor X stood at 0.39 µM.

Turning to `N=C(N)N1CCc2ccc(OCC3CCN(Cc4ccccc4N)CC3)cc2C1`, the figures for the 50% inhibitory concentration (IC50) against Coagulation factor X and on Prothrombin were 3.25 µM and > 10 µM, respectively. The compound `COC(=O)c1cnccc1N1CCC(COc2ccc3c(c2)CN(C(=N)N)CC3)CC1.Cl.Cl` displayed an IC50 against Coagulation factor X of 0.27 µM. This compound also had a Mortality in data set [1] of 3.

On Coagulation factor X, `Cc1cc(N2CCC(COc3ccc4c(c3)CN(C(=N)N)CC4)(C(=O)O)CC2)ccn1.Cl.Cl` had an IC50 of 0.23 µM. This compound returned a Mortality in data set [1] of 0. On the same counts, the results for `Cl.Cl.N=C(N)N1CCc2ccc(OCC3CCN(c4ccncc4)CC3)cc2C1` are 0.056 µM and 3.

Turning to `CC(=N)N1CCC(COc2ccc3c(c2)CN(C(=N)N)CC3)CC1.Cl.Cl`, the concentration for half-maximal inhibition (IC50) against Coagulation factor X turned out to be 0.51 µM. This compound also showed a Mortality in data set [1] of 3. For `N=C(N)N1CCc2ccc(OCC3CCN(Cc4ccccn4)CC3)cc2C1`, the figures for the half-maximal inhibitory concentration (IC50) on Coagulation factor X and against Prothrombin were 1.35 µM and > 10 µM, respectively. Take `Cl.Cl.N=C(N)N1CCc2ccc(OCC3CCN(c4ccnc5ccccc45)CC3)cc2C1`: at Coagulation factor X, the half-inhibitory concentration (IC50) amounted to 0.42 µM. The same compound registered a Mortality in data set [1] of 3.

`N=C(N)N1CCc2ccc(S(=O)(=O)CC3(C(=O)O)CCN(c4ccncc4)CC3)cc2C1`: the IC50 was 5.44 µM against Coagulation factor X and > 10 µM against Prothrombin.

The Ki is a dissociation constant, usually derived from enzyme kinetics or from competition with a known ligand. With `CC(=N)N1CC[C@H](Oc2ccc([C@H](Cc3ccc4ccc(C(=N)N)cc4c3)C(=O)O)cc2)C1.Cl` [DX-9065A HYDROCHLORIDE HYDRATE], the inhibition constant (Ki) on Plasminogen worked out at 23 µM; on Trypsin, 0.62 µM. As to `CCOC(=O)CCc1cnccc1N1CCC(COc2ccc3c(c2)CN(C(=N)N)CC3)CC1.Cl.Cl`, the concentration for half-maximal inhibition (IC50) against Coagulation factor X was 0.19 µM; on Prothrombin, > 10 µM. In data set [1], this compound registered a Mortality of 3.

The record behind these values is ChEMBL document CHEMBL1139513, “Synthesis and structure-activity relationships of novel selective factor Xa inhibitors with a tetrahydroisoquinoline ring” (J Med Chem, 2005).
